Data as given in ChEMBL document CHEMBL1141869.
Active and inactive are the calls of the source. The calls are words filed in the database; no cut-off is given here.

What was measured:
[1] = biological target: T1, NAD-dependent protein deacetylase sirtuin-1 (Homo sapiens) (UniProt Q96EB6); assay: Inhibitory activity against human SIRT1 at 100 uM
T1 sequence (whole entry): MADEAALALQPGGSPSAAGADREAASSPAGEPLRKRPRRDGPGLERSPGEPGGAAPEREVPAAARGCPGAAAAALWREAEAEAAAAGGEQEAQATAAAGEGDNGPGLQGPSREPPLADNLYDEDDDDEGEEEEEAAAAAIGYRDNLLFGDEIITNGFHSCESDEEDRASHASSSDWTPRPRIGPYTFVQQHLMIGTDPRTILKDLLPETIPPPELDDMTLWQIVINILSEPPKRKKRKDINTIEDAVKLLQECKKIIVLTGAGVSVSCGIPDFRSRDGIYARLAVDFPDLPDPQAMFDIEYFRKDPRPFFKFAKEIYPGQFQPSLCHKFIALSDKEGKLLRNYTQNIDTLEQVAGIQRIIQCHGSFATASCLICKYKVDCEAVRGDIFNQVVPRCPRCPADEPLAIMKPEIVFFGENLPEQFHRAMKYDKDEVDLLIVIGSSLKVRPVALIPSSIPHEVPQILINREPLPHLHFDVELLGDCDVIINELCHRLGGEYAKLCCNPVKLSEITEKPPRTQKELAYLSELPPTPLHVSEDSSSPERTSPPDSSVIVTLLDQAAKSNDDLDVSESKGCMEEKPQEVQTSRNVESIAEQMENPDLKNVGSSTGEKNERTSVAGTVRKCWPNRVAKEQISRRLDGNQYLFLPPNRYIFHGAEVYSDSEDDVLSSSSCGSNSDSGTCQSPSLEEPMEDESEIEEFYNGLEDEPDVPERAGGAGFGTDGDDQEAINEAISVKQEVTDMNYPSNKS
How it was run: (§1)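 His-tagged recombinant human SIRT1 or SIRT2 (1 μg), purified, run in a fluorogenic deacetylase assay with 250 μM acetylated histone substrate, 1 mM DTT and 200 μM NAD⁺ for 60 min at 37 °C. Inhibitor was tested at 0, 20, 75, 100, 150 or 300 μM. Developer was added and fluorescence read at ex 360/em 450 nm. Values are the mean of at least three separate experiments.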

[2] = biological target: NAD-dependent histone deacetylase SIR2 (Saccharomyces cerevisiae S288c) (UniProt P06700); assay: Inhibitory activity against recombinant yeast Sir2 at 100 uM
Sequence of NAD-dependent histone deacetylase SIR2 (Saccharomyces cerevisiae S288c) (P06700 whole entry): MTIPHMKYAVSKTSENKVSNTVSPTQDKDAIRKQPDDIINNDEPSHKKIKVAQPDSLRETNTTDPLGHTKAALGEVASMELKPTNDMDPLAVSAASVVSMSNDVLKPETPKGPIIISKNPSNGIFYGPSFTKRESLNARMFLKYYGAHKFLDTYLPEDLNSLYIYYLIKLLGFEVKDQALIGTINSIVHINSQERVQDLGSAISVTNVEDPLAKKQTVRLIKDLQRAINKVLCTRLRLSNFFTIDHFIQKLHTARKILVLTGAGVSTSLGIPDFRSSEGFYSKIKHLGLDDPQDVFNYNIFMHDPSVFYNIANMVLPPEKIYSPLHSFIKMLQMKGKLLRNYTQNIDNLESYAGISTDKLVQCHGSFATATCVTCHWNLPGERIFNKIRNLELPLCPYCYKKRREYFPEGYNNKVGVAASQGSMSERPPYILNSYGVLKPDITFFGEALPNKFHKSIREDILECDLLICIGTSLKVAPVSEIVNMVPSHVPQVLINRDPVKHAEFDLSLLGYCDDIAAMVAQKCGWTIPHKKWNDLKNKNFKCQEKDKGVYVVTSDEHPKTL
How it was run: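 Purified His-tagged recombinant yeast Sir2p (3 μg) was incubated 60 min at 30 °C with 250 μM acetylated histone substrate, 1 mM DTT, 200 μM NAD⁺ and inhibitor at 0, 20, 75, 100, 150 or 300 μM. Deacetylation was detected fluorometrically after developer treatment (ex 360/em 450 nm). Values are means of at least three separate experiments.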

[3] = biological target: T2, NAD-dependent protein deacetylase sirtuin-2 (Homo sapiens) (UniProt Q8IXJ6); assay: Inhibitory activity against human SIRT2 at 100 uM; how it was run: as §1
T2 sequence (whole entry): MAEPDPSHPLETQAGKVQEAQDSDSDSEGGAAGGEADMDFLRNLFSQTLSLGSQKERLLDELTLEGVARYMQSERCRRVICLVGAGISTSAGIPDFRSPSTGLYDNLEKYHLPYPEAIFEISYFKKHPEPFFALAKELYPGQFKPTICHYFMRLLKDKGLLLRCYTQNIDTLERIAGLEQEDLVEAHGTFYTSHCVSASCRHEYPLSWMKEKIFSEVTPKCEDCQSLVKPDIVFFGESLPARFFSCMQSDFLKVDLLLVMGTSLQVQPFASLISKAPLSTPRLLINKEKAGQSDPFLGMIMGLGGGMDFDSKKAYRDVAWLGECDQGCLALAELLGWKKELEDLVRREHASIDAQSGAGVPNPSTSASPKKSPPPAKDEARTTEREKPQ

| SMILES | inhibition [1] | inhibition [2] | inhibition [3] [%] |
| --- | --- | --- | --- |
| C[C@@H](NC(=O)c1ccccc1/N=C/c1c(O)ccc2ccccc12)c1ccccc1 | 61.8% | 55.5% | 72.2 |
| CC(NC(=O)c1ccccc1/N=C/c1c(O)ccc2ccccc12)c1ccccc1 (stereo not given) | 44.5% | 65.6% | 71 |
| CC(NC(=O)c1cccc(/N=C/c2c(O)ccc3ccccc23)c1)c1ccccc1 (stereo not given) | 63% | 53.9% | 79.2 |
| C[C@H](NC(=O)c1ccccc1/N=C/c1c(O)ccc2ccccc12)c1ccccc1 | 60.2% | 57% | 73.5 |
| N#Cc1ccccc1/N=C/c1c(O)ccc2ccccc12 | 20% | 15% | – |
| NC(=O)c1ccccc1/N=C/c1c(O)ccc2ccccc12 | inactive | inactive | – |
| CC(NC(=O)c1ccccc1/N=C/c1cccc2ccccc12)c1ccccc1 (stereo not given) | 33% | 10% | – |
| CCOC(=O)c1ccccc1/N=C/c1c(O)ccc2ccccc12 | 9% | 20% | – |
| CC(NC(=O)c1ccc(/N=C/c2c(O)ccc3ccccc23)cc1)c1ccccc1 (stereo not given) | 82.6% | 59.8% | 80.2 |
| O=C(O)c1ccccc1/N=C/c1c(O)ccc2ccccc12 | 26% | 5% | – |
